Hits are enriched below; roughly 1.9% of the tested compounds scored in any of these assays.
MIN6 prolif-1: inducers of beta-cell replication in MIN6 cells | MIN6 cells proliferation, ATPlite luminescence, 48 h; cells starved in 0.2% serum; 100% = growth in 10% serum | proliferation, % at 10 µM | 330,000 tested, 0.29% active | AID 2380;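 active means compounds whose signal lies at least 3.5 SD above the mean of all wells on their plate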;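 further: 0% = DMSO-treated cells in low-serum medium and 100% = 10% serum control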
Rce1 inhib: yeast Ras-converting enzyme inhibition; 290,000 tested, 0.27% active; calls only; AID 2563; Q03530; yeast membranes, quenched prenylated peptide cleavage fluorescence;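 active means fall in fluorescence gain of 50% or more versus controls, with final raw signal at or below 3038400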;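 further: plate controls were neutral control wells for no effect and wells lacking membranes for full effect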
Target sequence (Q03530 whole entry, looked up): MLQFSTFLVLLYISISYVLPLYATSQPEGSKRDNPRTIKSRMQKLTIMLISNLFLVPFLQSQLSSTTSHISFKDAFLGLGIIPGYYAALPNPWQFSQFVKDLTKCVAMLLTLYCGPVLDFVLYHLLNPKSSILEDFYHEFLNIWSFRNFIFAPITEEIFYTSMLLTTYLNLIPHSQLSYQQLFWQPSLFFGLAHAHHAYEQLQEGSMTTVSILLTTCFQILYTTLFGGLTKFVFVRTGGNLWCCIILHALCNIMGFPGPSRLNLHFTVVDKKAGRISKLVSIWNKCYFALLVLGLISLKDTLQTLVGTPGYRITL
V-ATPase pH: alters yeast V-ATPase proton transport; S. cerevisiae, pHLuorin cytosolic pH fluorescence; response, % at 10 µM; 350,000 tested, 0.37% active; in the data active means response mostly above about 7.3%, no sharp cut-off; inactive means mostly below about 5.4%; further: actives read high
proKLK7 act: proKLK7 (human) activation, primary screen | P49862 | 370,000 tested, 0.9% active | AID 652039 | purified proKLK7, EDANS-DABCYL substrate fluorescence; 100% is mature enzyme control, 0% vehicle | activation, % at 7 µM;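 active means activation above the mean of all tested compounds plus 3 SD, computed per campaign excluding outliers beyond control limits, cut at about 13% in these data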
Target sequence (P49862 whole entry, looked up): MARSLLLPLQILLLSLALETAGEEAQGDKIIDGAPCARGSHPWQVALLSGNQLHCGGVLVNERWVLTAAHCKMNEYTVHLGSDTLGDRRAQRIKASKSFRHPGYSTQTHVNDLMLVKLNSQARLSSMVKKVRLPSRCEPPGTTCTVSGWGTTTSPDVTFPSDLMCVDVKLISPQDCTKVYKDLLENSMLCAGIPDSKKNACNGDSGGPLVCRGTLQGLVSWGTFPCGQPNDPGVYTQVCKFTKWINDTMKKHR
Yeast superoxide: caloric restriction mimetics inhibiting age-related superoxide in yeast. S. cerevisiae aged cells, superoxide DHE fluorescence; stronger effect = lower value. superoxide response (% of plate mean), % at 10 µM. 330,000 tested, 0.18% active. AID 2690;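 active means superoxide response under a set limit, about three screen SD below normal, cut at about 65% in these data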;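 further: yeast aged for seven days with compound at 30 °C before DHE staining; 100% = average MFI of all compound-treated wells on the plate with controls excluded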
T cell HTS: T cell immune modulators affecting CD8 T cell-vesicle binding; 2C CD8+ T cell-vesicle binding, flow cytometry; stronger effect = lower value; response (vesicle binding), % at 7 µM; 330,000 tested, 0.068% active; AID 2052;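 active means response, share of CD8 T cells binding vesicles, and their 90th percentile fluorescence all below set limits, cut at about 80% in these data, passing the limit was not always enough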;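 further: values below 100% mean blocked vesicle binding to the CD8+ T cells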
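Incubation: binding step 1.5 h, 37 °C, antibody labelling 20 min, ice; system: murine 2C transgenic CD8+ T lymphocytes; technique: cytometric PE anti-B7-1 and Alexa647 anti-CD8 signals after 1% paraformaldehyde fixation; also added: QL9-charged Drosophila Ld/ICAM-1/B7-1 vesicles; control set: naked versus QL9-loaded vesicles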
MIN6 prolif-2: MIN6 beta-cell replication induction, confirmed | shares compounds with MIN6 prolif-1 | MIN6 beta-cell proliferation, ATPlite luminescence, 48 h; cells kept in 0.2% serum; scaled between 0.2% and 10% serum | proliferation increase, % at 50 µM | 920 tested, under 10 active | AID 463095;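 active means proliferation increase above 40% at any of the four tested concentrations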
Active calls of the source: *; i = inactive; . = no result shown.

SMILES	MIN6 prolif-1	Rce1 inhib	V-ATPase pH	proKLK7 act	Yeast superoxide	T cell HTS	MIN6 prolif-2
O=C(O)c1ccccc1SC1CC(=O)N(C2CCCCC2)C1=O (configuration not stated)	9.9*	i	-1	.	100	528	-6
Cc1nn(C)c(C(=O)N/N=C/c2ccncc2)c1Cl	5	.	1	0	94	387	.
COc1cc([N+](=O)[O-])ccc1NC(=O)c1cccc(NC(=O)C(C)C)c1	7.8*	i	-4	0	107	165	-3
CCN(C(=O)Cn1c(=O)oc2ccccc21)c1cccc(C)c1	-6	i	3	0	118	122	.
CS(=O)(=O)c1ccc(-c2csc(-c3cccnc3)n2)cc1	9.8*	i	2	0	88	357	3
COc1ccc2c(c1)[nH]c1c(=O)n(/N=C/c3ccc(OC)c(CN4CCCC4)c3)cnc12	-3	i	-1	0	90	450	.
COc1ccccc1C(=O)Nc1sc(C(=O)N2CCCC2)c(C)c1C#N	8.8*	i	-4	0	111	187	10
COc1ccc(OC(=O)COc2cc(C)ccc2C)cc1	6.1*	i	-1	0	95	224	-1
CCCCCC[C@@H](CCCc1ccccc1OC)CN(CCCC)S(C)(=O)=O	.	.	.	0	.	.	.
Cc1cccc(NC(=S)N(CCc2nc3cc(C)c(C)cc3[nH]2)Cc2cccnc2)c1	4.8*	i	4	1	98	218	-1
O=C(c1cc(-c2cccs2)nc2ccccc12)N1CCN(c2ccccc2O)CC1	-4	i	2	-2	96	77	.
CCNC(=S)Nc1cc(C)ccn1	0.0*	i	4	1	100	195	2
CCOc1nc2cnccc2n(CC(=O)Nc2c(F)c(F)cc(F)c2F)c1=O	-1	i	0	0	92	352	.
CCc1cccc(CC)c1N(COC)C(=O)Cn1c(CO)nc2ccccc21	1	i	2	0	96	436	.
CS(=O)(=O)N1CCC(C(=O)Nc2ccc(F)cc2F)CC1	5.7*	i	2	0	94	276	1
CN1CCN(P(=O)(c2ccccc2)c2nc3ccccc3s2)CC1 (configuration not stated)	5.9*	i	-3	0	100	272	0
COc1cccc(NC(=O)CN(C)C(=O)c2cn(-c3ccccc3)nc2-c2cccnc2)c1	9.5*	.	1	0	104	166	-4
COC(=O)[C@]12C[C@H](CC(=O)NCc3ccc(C)o3)C(=O)N(CCC3=CCCCC3)C1=C[C@H](COCc1ccccc1)O[C@@H]2C	.	.	.	0	.	.	.
COC(=O)[C@]12C=CCN1[C@@H](c1ccc(C(F)(F)F)cc1)c1c(c3ccccc3n1S(=O)(=O)c1ccc(C)cc1)C2	.	.	.	-2	.	.	.
CC(C)[C@H](NS(=O)(=O)c1ccccc1)C(=O)OCC(=O)Nc1ccc2c(c1)OCO2	4.6*	i	2	1	99	416	0
CCOC(=O)C1=C(COC(=O)/C=C/c2ccccc2)NC(=O)NC1C (configuration not stated)	12*	i	-1	1	107	791	5
CC(C)c1nc2n[nH]c(N)c2c2c1CCCC2	6.1*	i	4	0	104	466	7
O=C(COc1ccccc1Cl)Nc1ccc(S(=O)(=O)Nc2ccccn2)cc1	0.0*	i	-3	0	102	189	1
CC(C)c1nc2sc3c(SCC(N)=O)ncnc3c2c2c1CCC2	5.1*	i	3	0	116	147	5
Cc1ccccc1NC(=O)c1c(Cl)nc(C)c(Cl)c1C	0	i	4	0	116	273	.
SMILES	MIN6 prolif-1	Rce1 inhib	V-ATPase pH	proKLK7 act	Yeast superoxide	T cell HTS	MIN6 prolif-2
Cc1ccccc1C(=O)Nc1c2c(nn1C(C)(C)C)CS(=O)(=O)C2	-1	i	-1	0	105	381	.
CC(=O)CCc1ccc(OCCCOc2cccc3cccnc23)cc1	5.7*	i	6	0	101	148	-6
COC(=O)C1CCCN1C(=O)c1cccs1 (configuration not stated)	0	i	-5	1	113	186	.
COCCN(Cc1cc2ccc(C)cc2[nH]c1=O)S(=O)(=O)c1ccccc1	9.1*	i	-4	0	100	200	-1
COc1ccc(CNC(=O)CN(CCC(C)C)S(=O)(=O)c2ccc3c(c2)OCCO3)cc1	5.3*	i	6	0	92	692	-6
COC(=O)C=C1CCC2C3CC(F)C4(O)CC(=O)CCC4(C)C3C(=O)CC12C (configuration not stated)	.	.	4	1	.	.	.
O=C(CN1C(=O)NC2(CCOc3ccccc32)C1=O)c1ccc(F)cc1 (configuration not stated)	-1	i	2	0	83	211	.
CCn1c(=O)c2cc(C(=O)N(C)c3ccc(OC)cc3OC)sc2c2ccccc21	6.7*	i	-3	1	105	82	-6
CN(C(=O)c1cccc(NC(=O)Cc2ccc(NC(=O)C3CCN(C(=O)C4CCCC4)CC3)cc2)c1)C1CC1	.	.	0	1	.	.	.
CCCN1Cc2cccc(C(=O)Nc3ccc(CC)cc3)c2C1=O	7.1*	i	-1	0	101	355	0
CC1CCN(C(=O)CSc2nc3c(c(=O)n2C)SC(C)C3)CC1 (configuration not stated)	-3	i	4	0	81	379	.
COc1cc(NC(=O)CN(c2ccc(C)cc2)S(=O)(=O)c2c(C)nn(C)c2C)cc(OC)c1	10*	i	-1	0	100	672	-6
Cc1ccc(Nc2cc(C)nc3c(C)cccc23)cc1	-1	i	2	0	100	139	.
O=C(c1cccc(S(=O)(=O)N2CCOCC2)c1)N1CCN(c2ccccc2)CC1	2	.	0	-1	93	293	.
Cn1c(N)c(C(=O)COC(=O)C2=NNC(=O)CC2)c(=O)n(C)c1=O	-5	i	-1	0	94	442	.
CCCCS(=O)(=O)N1CCCc2nc(-c3ccc(OC)cc3)ccc21	.	.	.	1	.	.	.
COc1cc(/C=N/NS(=O)(=O)c2ccc3ccccc3c2)ccc1OCCN1CCOCC1	0.0*	i	-9	1	101	180	-5
Cc1cccc2nc(-c3ccccc3)c(-c3ccc(CN4CCC(n5cc(-c6ccccc6)[nH]c5=O)CC4)cc3)nc12	.	.	.	-11	.	.	.
O=c1c2ccccc2c(C=NCCO)c(O)n1-c1ccccc1	-1	i	0	3	114	150	.
